Source: PubChem BioAssay (The Scripps Research Institute Molecular Screening Center)
Tb MetRS inh = T. brucei MetRS inhibitors, primary screen, biochemical, luminescence; methionyl-tRNA synthetase (Trypanosoma brucei brucei); purified T. brucei MetRS, ATP depletion, Kinase-Glo luminescence; inhibition, % at 11.9 µM; 0.4% of 360,000 active; AID 624268, 2012;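 active = inhibition above a per-plate cutoff of the control wells' mean inhibition plus 3 SD, cut at about 5.5% in these data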;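 also: 0% = DMSO wells median and 100% = median of wells with control inhibitor compound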
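Test system: purified T. brucei MetRS enzyme. Also added: ATP, methionine and E. coli bulk tRNA substrates. Compound: 11.9 µM single point. Schedule: 15 min enzyme-compound preincubation, 2 h reaction, 10 min detection, 25 °C. Signal: luciferase luminescence of residual ATP, Kinase-Glo. Evaluation: percent inhibition versus plate control medians. Controls: DMSO wells, low control.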
DAGLB inh = DAGLB lipase inhibitors, primary screen, biochemical, fluorescence, HTS. Diacylglycerol lipase-beta (Homo sapiens), Q8NCG7. HEK293T DAGLB membrane lysate, EnzChek fluorogenic substrate. inhibition, % at 5.17 µM. 0.059% of 340,000 active; in the data active = inhibition above about 34%;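 also: 0% = enzyme with vehicle and 100% = wells lacking enzyme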
PLCb3 inh = human PLC-beta3 inhibitors, primary screen, biochemical, fluorescence; 1-phosphatidylinositol 4,5-bisphosphate phosphodiesterase beta-3 (Homo sapiens), Q01970; Purified PLC-beta3, fluorogenic substrate; inhibition, % at 12.2 µM; 0.18% of 370,000 active; AID 720704, 2013; in the data active = inhibition above about 11%;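 also: 0% = median of compound wells on plate and 100% = full blocker control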
Target sequence (Q01970 whole entry, looked up): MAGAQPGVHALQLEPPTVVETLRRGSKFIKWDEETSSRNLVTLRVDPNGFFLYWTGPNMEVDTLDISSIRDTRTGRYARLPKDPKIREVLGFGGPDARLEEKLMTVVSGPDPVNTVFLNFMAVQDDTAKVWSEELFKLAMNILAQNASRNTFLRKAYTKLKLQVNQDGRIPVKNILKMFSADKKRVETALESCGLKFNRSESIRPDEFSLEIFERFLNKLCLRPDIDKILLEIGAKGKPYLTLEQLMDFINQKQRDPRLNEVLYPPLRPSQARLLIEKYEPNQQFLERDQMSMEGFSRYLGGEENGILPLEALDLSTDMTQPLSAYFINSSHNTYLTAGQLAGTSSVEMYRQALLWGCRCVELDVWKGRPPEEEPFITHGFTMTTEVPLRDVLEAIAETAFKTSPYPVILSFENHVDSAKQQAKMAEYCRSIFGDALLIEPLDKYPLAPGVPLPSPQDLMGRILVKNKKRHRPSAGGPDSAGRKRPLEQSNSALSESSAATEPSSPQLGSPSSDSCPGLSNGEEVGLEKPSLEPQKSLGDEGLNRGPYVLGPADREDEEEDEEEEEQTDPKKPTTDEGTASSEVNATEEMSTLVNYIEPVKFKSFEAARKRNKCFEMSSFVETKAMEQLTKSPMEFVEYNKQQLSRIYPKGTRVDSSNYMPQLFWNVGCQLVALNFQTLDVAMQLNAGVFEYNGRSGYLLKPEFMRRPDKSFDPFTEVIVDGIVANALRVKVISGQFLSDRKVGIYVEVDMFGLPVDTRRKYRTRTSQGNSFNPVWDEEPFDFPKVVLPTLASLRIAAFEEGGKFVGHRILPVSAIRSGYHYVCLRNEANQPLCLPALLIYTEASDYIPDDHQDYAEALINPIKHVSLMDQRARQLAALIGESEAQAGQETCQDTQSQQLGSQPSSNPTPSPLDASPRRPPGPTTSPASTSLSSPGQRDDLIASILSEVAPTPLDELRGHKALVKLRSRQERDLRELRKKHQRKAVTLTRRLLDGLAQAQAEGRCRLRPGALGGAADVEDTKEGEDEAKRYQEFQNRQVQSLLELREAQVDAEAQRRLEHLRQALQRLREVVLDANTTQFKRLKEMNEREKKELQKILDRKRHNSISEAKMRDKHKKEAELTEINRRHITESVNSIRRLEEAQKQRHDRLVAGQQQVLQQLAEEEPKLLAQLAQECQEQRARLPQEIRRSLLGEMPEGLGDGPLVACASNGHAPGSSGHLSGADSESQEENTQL
PLC-gamma1 inh = PLC-gamma1 enzyme inhibitors, primary screen, biochemical, fluorescence, purified enzyme; 1-phosphatidylinositol 4,5-bisphosphate phosphodiesterase gamma-1 (Homo sapiens), P19174; fluorogenic substrate; inhibition, % at 12.2 µM; 0.84% of 370,000 active; AID 720700, 2013; in the data active = inhibition above about 9.5%
HGIII-sPLA2 inh = human group III sPLA2 inhibitors, primary screen, biochemical, QFRET, BODIPY PC-A2 liposome substrate; 0.56% of 370,000 active; AID 743126, 2013; QFRET BODIPY PC-A2 liposome hydrolysis, fluorescence; inhibition, % at 12.2 µM;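 active = inhibition above mean plus 3 SD of compounds lying within the high and low control bounds, cut at about 19% in these data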;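 also: 0% = median of test compound wells and 100% = no enzyme DMSO wells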
hGIII sPLA2 conf = human group III sPLA2 inhibitors, confirmation, biochemical, QFRET, triplicate; 34% of 2,000 active; recombinant hGIII-sPLA2, BODIPY PC-A2 QFRET fluorescence; shares compounds with HGIII-sPLA2 inh; inhibition, % at 12.2 µM;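 active = mean inhibition across triplicates above the hit cutoff set in the earlier primary screen, cut at about 19% in these data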;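 also: 0% = enzyme with DMSO and 100% = DMSO wells lacking enzyme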
535nm interf = 535nm fluorescence optical interference, confirmation, artefact control for HGIII-sPLA2 inhibitor project, biochemical, QFRET; shares compounds with HGIII-sPLA2 inh; BODIPY FL product fluorescence interference; inhibition, % at 12.2 µM; 8.5% of 2,000 active; AID 743282, 2014;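 active = average inhibition above the solvent-only control mean plus 3 SD, cut at about 6% in these data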;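 also: 0% = DMSO with substrate plus product and 100% = DMSO with substrate alone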
535nm interf DR = 535nm fluorescence optical interference, dose response, artefact control for HGIII-sPLA2 inhibitor project, biochemical, QFRET; BODIPY FL product fluorescence interference, cell-free; shares compounds with HGIII-sPLA2 inh; 240 tested, under 10 active; IC50, µM;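 active = IC50 at or below 10 µM; inactive = IC50 above 10 µM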
* marks the source's active call; other numbers are inactive results; i = inactive; . = not tested or not shown. An excerpt weighted towards active compounds, which were near 1.9% of everything screened.

SMILES	Tb MetRS inh	DAGLB inh	PLCb3 inh	PLC-gamma1 inh	HGIII-sPLA2 inh	hGIII sPLA2 conf	535nm interf	others
NC(=S)NN=C(c1ccccc1)c1ccccc1	-1.0	-3.3	-3.1	2.4	19.2*	22.0*	-3.7
O=C(NCC1CCN(C(=O)C(=O)c2cc3ccccc3o2)CC1)c1ccc2c(c1)OCC2	.	.	5.0	2.0	-4.8	.	.
C=CC[C@H]1c2ccccc2[C@H]2N3N=Cc4ccccc4[C@H]3[C@H](CCCC)C(=O)N2N1C(=O)c1ccccc1	.	.	1.5	-2.9	1.1	.	.
CCCC[C@H]1C2CC(OC(=O)Nc3ccccc3C(F)(F)F)C(C2)[C@H]2CCCCN21 (stereo not given in full)	.	.	-2.0	-1.3	6.6	.	.
COC(=O)C(C)(C)ONC(=O)Nc1ccccc1Br	0.2	-2.0	-1.0	4.7	21.1*	-3.6	-9.2
COc1cccc(C(=O)NCCCNC(=O)c2cccc(OC)c2)c1	-0.5	1.1	-2.9	0.9	16.8	.	.
CCOc1cc(N2CCOCC2)c(OCC)cc1NC(=O)c1ccc(OC)cc1	0.7	0.4	-7.6	-2.2	-1.0	.	.
Cc1cccc2sc(NNC(=O)C3=COCCO3)nc12	-1.1	-0.7	0.8	3.5	20.7*	23.5*	-6.8
COc1ccc(-n2c(SCC(=O)Nc3ccc(Oc4ccccc4)cc3)nnc2-c2ccc(C)cc2)cc1	.	.	2.9	-1.0	7.3	.	.
Cc1cccc(NC(=O)CC2SC(=NC3CCCCC3)NC2=O)c1 (stereo not given)	-0.9	-0.9	-8.0	-15.6	-8.2	.	.
O=C(COC(=O)/C=C/c1ccc(Cl)cc1)NCCC1=CCCCC1	0.5	-4.6	-9.9	3.6	21.5*	-6.1	-10.5
COC(=O)C(C)(C)ONC(=O)Nc1ccccc1Cl	0.1	-4.1	-1.0	-0.5	0.6	.	.
CCOc1ccc(-n2c(COc3ccc(Cl)cc3)nnc2SCC(=O)Nc2ccc(OCc3ccccc3)cc2)cc1	.	.	3.7	-0.3	-6.5	.	.
OC(c1ccccc1)c1ccccc1CN1CCCNC1=S (stereo not given)	-0.3	-6.1	0.1	2.0	19.4*	10.1	-1.4
COc1cc2c(c(OC)c1OC)CC(c1ccccc1)=C(c1ccccc1)CC2NC(=O)C(F)(F)F (stereo not given)	.	.	-0.4	-2.6	2.6	.	.
Cc1ccc(NC(=O)[C@H]2CC(=O)O[C@@H]2c2ccccc2)cc1C	.	.	-5.1	5.4	9.1	.	.
COc1ccc(-c2n[nH]c(=S)nc2-c2ccc(OC)cc2)cc1	0.2	0.9	-7.2	-0.8	19.4*	25.7*	4.8
O=C1c2ccccc2/C(=C\c2ccc(Br)nc2)N1c1ccccc1	.	.	-28.2	-18.9	-7.9	.	.
COc1cc(Sc2ccc(C)cc2)c(OC)cc1N	-0.6	11.1	-9.2	-5.6	21.7*	38.5*	9.1*
COc1ccccc1/C=C/C=N/n1c(-c2cc(-c3ccccc3)n[nH]2)n[nH]c1=S	-0.1	3.5	-27.0	-19.9	20.6*	-25.7	9.5*
COc1cccc(Nc2nc(C(N)c3ccccc3)cs2)n1 (stereo not given)	-0.2	.	-8.2	-1.1	23.6*	5.8	-8.9
COc1cccc(/C=C/C(=O)OCCN2C(=O)c3ccccc3C2=O)c1	-0.5	-6.5	-15.4	-7.0	-2.7	.	.
COC(=O)c1ccc(Cl)c(NC(=O)CN(c2ccc(OC)c(OC)c2)S(C)(=O)=O)c1	-0.4	-1.4	1.0	-0.2	-0.2	.	.
O=C(CSc1nc2ccccc2c(=O)n1-c1ccc(Cl)cc1)NNC(=S)Nc1ccccc1	.	.	3.7	1.4	33.3*	27.1*	4.3
CCCn1c(=O)c(C(=O)NNC(=O)c2ccccc2Cl)c(O)c2ccccc21	-0.3	14.1	-12.0	-4.7	21.3*	20.4*	0.8
SMILES	Tb MetRS inh	DAGLB inh	PLCb3 inh	PLC-gamma1 inh	HGIII-sPLA2 inh	hGIII sPLA2 conf	535nm interf	others
CNC(=S)/N=C(\Nc1ccc(C)cc1)c1ccccc1	-0.1	.	5.0	4.7	20.8*	19.0	-7.1
O=c1cc(-c2ccccc2Cl)oc2cc(O)cc(O)c12	0.5	-0.7	-0.6	1.3	-7.2	.	.
Clc1ccc2c(c1)Nc1ccccc1CC2	-0.5	-12.2	-7.7	6.7	21.5*	14.6	8.2*
O=C(COC(=O)c1c(F)cccc1Cl)NC1CCCCC1	0.1	-1.2	-7.2	-0.7	5.9	.	.
C/C(C=NNC(=O)CSc1nnc(-c2ccccc2)n1-c1ccc(C)cc1)=C\c1ccco1	.	.	-10.8	-1.0	-9.5	.	.
CCN(CC)c1ccc(NC(=O)C2=CC=CN3CCS(=O)(=O)N=C23)cc1	-0.2	5.7	-9.9	-2.5	20.9*	7.8	0.7
CCC(=O)N(CC(=O)Nc1sc(C)c(C)c1C(N)=O)C1CCCCC1	-0.4	2.1	-3.2	7.5	19.3*	-3.9	-3.1
CC1CN(Cc2ccccc2)c2ccccc2NC1=S (stereo not given)	-0.6	4.0	1.8	-0.1	21.0*	22.5*	0.2
CCCCn1c(-c2csc(CC)c2)n[nH]c1=S	-0.8	3.6	-4.6	-2.0	19.8*	24.9*	-1.9
CC(=O)OCC1OC(n2cc(F)c(=O)[nH]c2=O)C(OC(C)=O)C1OC(C)=O (stereo not given)	0.7	1.1	-3.8	-3.2	19.5*	0.9	-6.7
CCCCNC(=O)C[C@H]1C[C@@]2(C(=O)OC)C(=C[C@H](C(C)(C)C)O[C@@H]2C)N(Cc2ccc3c(c2)OCO3)C1=O	.	.	4.9	0.7	0.6	.	.
C/C(=N\NC(=O)c1nn(C)c(C)c1Br)c1ccc(NC(=O)c2ccccc2F)cc1	-0.1	-1.4	-3.2	1.4	21.5*	-0.5	-10.9
CCOc1ccc2c(c1)-c1c(ssc1=S)C(C)(C)N2C	-0.4	25.8	3.0	7.0	35.6*	45.7*	13.5*
CSc1nc2ccccc2n1CC(=O)Nc1ccccc1	0.1	0.0	1.7	3.1	0.7	.	.
CCCN1C[C@@H](C)[C@@H](OC)CN(C)C(=O)c2ccc(NC(=O)c3cccc(F)c3)cc2OC[C@H]1C	0.1	.	0.2	1.0	20.0*	4.4	-11.2
C[C@H](c1ccccc1)N1C[C@@H](COCc2ccccc2)Oc2cccc(Oc3ccc(F)cc3)c2S1(=O)=O	.	.	4.4	-0.2	-4.2	.	.
Cc1nc2ccc(NC(=O)c3ccc(F)cc3F)cc2c(=O)[nH]1	.	.	-7.5	-7.1	1.2	.	.
